The nature of data set [1]: Cellular uptake in mouse DA-3 cell cytoplasm at 10 uM after 30 mins by confocal microscopic analysis. Format: ADME, cell-based. The settings on record: da-3, 0.5 h.
Data set [2] can be described thus: Cellular uptake in mouse DA-3 cell lysosome at 10 uM after 30 mins by LysoTracker red staining-based confocal microscopic analysis relative to control. Type of data set: ADME. The settings on record: da-3, 0.5 h.
Data set [3] can be described thus: Cellular uptake in mouse DA-3 cell mitochondria at 10 uM after 30 mins by mitotracker red staining-based confocal microscopic analysis. Format: ADME. Conditions: da-3, 0.5 h.
Data set [4] is described as follows: Cellular uptake in mouse DA-3 cell nucleus at 10 uM after 30 mins by DRAQ5 deep red staining-based confocal microscopic analysis relative to control. Type of data set: ADME. The settings on record: da-3, 0.5 h.
Data set [5] is described as follows: Displacement of SYBR from phage lambda DNA by FID assay. Set-up: species or system Enterobacteria phage lambda. A digest of the protocol: (§1)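 Run at 37 °C; each well held 500 ng phage lambda DNA (48 Kb) with either SYBR safe (final dilution 1:10000) or YOYO-1 (one dye molecule per 40 base pairs) and test compound at up to 40 μM; dye fluorescence displacement gave IC50.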

Data set [6] can be described thus: Displacement of YOYO1 from phage lambda DNA by FID assay. Set-up: species or system Enterobacteria phage lambda. A digest of the protocol: as §1
Data set [7] has as its system DA-3. The experiment in a line: Cytotoxicity against mouse DA-3 cells assessed as reduction in cell viability at 20 uM after 60 mins by XTT assay. Format: functional, cell-based. A digest of the protocol:
(§2)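 DA3 cells incubated with 20 μM anthracycline; XTT viability measured after 60, 120 and 180 min of incubation; percentage cell death expressed relative to untreated control cells (set as 100% viability).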

Data set [8] can be described thus: (§3) Cytotoxicity against mouse DA-3 cells assessed as reduction in cell viability at 20 uM after 180 mins by XTT assay relative to control. Format: functional. A digest of the protocol:
as §2
A general note: Formazan colour is commonly taken as a measure of viable cells.

A short description of data set [9]: Cytotoxicity against human ES2 cells after 24 hrs by XTT assay. Type of data set: functional, cell-based. Conditions: ES-2, 24 h. A digest of the protocol:
(§4)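 Cells seeded at ~5 × 10^3 per well, exposed to drug at concentrations up to 60 μM for 24 h; viability read by XTT assay and IC50 values derived.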

The nature of data set [10]: Cytotoxicity against mouse DA-3 cells after 24 hrs by XTT assay. Format: functional, cell-based. Conditions: DA-3, 24 h. A digest of the protocol:
as §4

Another data set has as its system SK-OV-3. The experiment in a line: Cytotoxicity against human SKOV3 cells after 24 hrs by XTT assay. Type of data set: functional, cell-based. Conditions: SK-OV-3, 24 h. A digest of the protocol: as §4
The subject of another data set is MCF7. Nature of the data set: Cytotoxicity against human MCF7 cells after 24 hrs by XTT assay. Conditions: MCF7, 24 h. Type of data set: functional, cell-based. A digest of the protocol:
as §4

Data set [11] can be described thus: Cellular uptake in mouse DA-3 cell lysosome at 10 uM after 30 mins by LysoTracker green staining-based confocal microscopic analysis relative to control. Type of data set: ADME. The settings on record: da-3, 0.5 h.
Data set [12] in a line: Cellular uptake in mouse DA-3 cell mitochondria at 10 uM after 10 hrs by mitotracker red staining-based confocal microscopic analysis. Format: ADME. The settings on record: da-3, 10 h.
Data set [13] can be described thus: Cellular uptake in mouse DA-3 cell lysosome at 10 uM after 10 hrs by LysoTracker green staining-based confocal microscopic analysis. Format: ADME. Conditions: da-3, 10 h.
A short description of data set [14]: Cellular uptake in mouse DA-3 cell nucleus at 10 uM after 10 hrs by DRAQ5 deep red staining-based confocal microscopic analysis. Conditions: da-3, 10 h. Format: ADME.
In data set [15] the test system is Enterobacteria phage lambda. Nature of the data set: Ratio of idarubicin IC50 to compound IC50 for displacement of YOYO1 from phage lambda DNA.
Data set [16] is described as follows: Cytotoxicity against mouse DA-3 cells assessed as reduction in cell viability at 20 uM after 6 hrs by XTT assay relative to control. Format: functional.
The subject of data set [17] is DA-3. Described as §3. Type of data set: functional. A digest of the protocol: as §2
The test system of data set [18] is Enterobacteria phage lambda. Nature of the data set: Ratio of idarubicin IC50 to compound IC50 for displacement of SYBR from phage lambda DNA.
The subject of data set [19] is Enterobacteria phage lambda. The experiment in a line: Ratio of doxorubicin IC50 to compound IC50 for displacement of SYBR from phage lambda DNA.
The subject of data set [20] is DA-3. Nature of the data set: Cytotoxicity against mouse DA-3 cells assessed as reduction in cell viability at 20 uM by XTT assay. Type of data set: functional, cell-based. A digest of the protocol: as §2

The values below come from ChEMBL document CHEMBL2331546, “The structure of anthracycline derivatives determines their subcellular localization and cytotoxic activity” (ACS Med Chem Lett, 2013).

Calls of active or inactive are those of the source. The rule behind the calls is not given here.

Take `C[C@@H]1O[C@@H](OCc2cc(O)c3c(c2)C(=O)c2cccc(O)c2C3=O)C[C@H](N)[C@H]1O`: the Drug uptake result in [1] is on record as “Active”; in [2], 67.12%; in data set [3] it was “Not Active”; in [4] it was “Not Active”. In addition, the IC50 was over 40 µM in data set [5]; over 40 µM in data set [6]; 6.8 µM in data set [9]; 7.9 µM in [10]; 11.1 µM with SK-OV-3; 23.6 µM in the data set with MCF7. In the data set with DA-3 [7], the result was Active. In addition, the Activity in [8] amounted to 100%.

As for `Cc1c(O)c2c(c(O)c1CO[C@H]1C[C@H](N)[C@@H](O)[C@H](C)O1)C(=O)c1ccccc1C2=O`, the Drug uptake result in data set [1] is “Active”; in data set [2], 84.48%; in data set [3], “Not Active”; in data set [4], “Not Active”. Besides, the IC50 was over 40 µM in [5]; over 40 µM in data set [6]; 17.7 µM in [9]; 17.5 µM in [10]; 16.3 µM in the data set with SK-OV-3; 17.2 µM with MCF7.

On to `COc1cccc2c1C(=O)c1c(O)c3c(c(O)c1C2=O)C[C@@](O)(C(C)=O)C[C@@H]3O[C@H]1C[C@H](N)[C@H](O)[C@H](C)O1` [DAUNORUBICIN], for which the results for the Drug uptake in data set [11] and in data set [4] were 83.19% and “Not Active”, respectively. For the same compound, the IC50 in [5] amounted to 0.14 µM; in data set [6], 0.84 µM; in data set [9], 25.5 µM; in data set [10] it was 1.9 µM; with SK-OV-3, 20.6 µM; in the data set on MCF7 it was 33.9 µM. In addition, the result in the data set on DA-3 [7] was Active. Moreover, the Activity in data set [8] is on record as 80%.

`COc1cccc2c1C(=O)c1c(O)c3c(c(O)c1C2=O)C[C@@](O)(C(=O)CO)C[C@@H]3O[C@H]1C[C@H](N)[C@H](O)[C@H](C)O1` [DOXORUBICIN]: the Drug uptake result is given as “Active” in [12]; “Active” in data set [13]; “Active” in data set [14]; 27.55% in [11]; “Not Active” in [3]; 41.43% in [4]. Moreover, the Ratio IC50 in data set [15] worked out at 3. In addition, the half-maximal inhibitory concentration (IC50) in [5] was 0.73 µM; in data set [6], 0.6 µM; in [9] it was over 60 µM; in [10], 4 µM; in the data set on SK-OV-3 it was 55.7 µM; with MCF7, over 60 µM. Moreover, the Activity in [16] is 12%. Moreover, the outcome with DA-3 [17] was inactive.

`CC(=O)[C@]1(O)Cc2c(O)c3c(c(O)c2[C@@H](O[C@H]2C[C@H](N)[C@H](O)[C@H](C)O2)C1)C(=O)c1ccccc1C3=O` [IDARUBICIN]: the Drug uptake in [11] was 83.2%; in [3] it was “Not Active”. Besides, the results for the Ratio IC50 in [15], in [18] and in data set [19] were 3, 5 and 5, respectively. For the same compound, the IC50 in [5] was determined as 0.89 µM; in [6], 1.97 µM; in data set [9], 3.2 µM; in data set [10] it was 2.3 µM; with SK-OV-3, 4.5 µM; in the data set on MCF7, 7.3 µM. Moreover, the result in the data set on DA-3 [20] was Active.

The IC50 is the concentration at which inhibition is half-maximal.
